Reference: ChEMBL document CHEMBL1124128, “Angiotensin-converting enzyme inhibitors. Mercaptan, carboxyalkyl dipeptide, and phosphinic acid inhibitors incorporating 4-substituted prolines” (J Med Chem, 1988)
Several values for one entry are separate records, joined by “and”; a condition that tells them apart may be missing. Identical values can stand only once.

Columns and labels:
Rattus norvegicus [1] = test: (§1) % Inhibition of angiotensin-I induced pressor response in normotensive rats after intravenous dosing of 0.05 umol/kg; type: functional
Method in brief: (§2)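 Male Sprague–Dawley rats (225–275 g) fitted with indwelling abdominal aorta and vena cava catheters, recovered at least 2 weeks, then tested conscious and unrestrained. Aortic pressure was recorded directly. Pressor responses to AI (310 ng/kg iv) and AII (100 ng/kg iv) were taken before dosing. Compound was given iv in water or 5% NaHCO3, and responses were followed up to 70 min. Maximum % inhibition is the mean of four animals per dose.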

Rattus norvegicus [2] = test: % Inhibition of angiotensin-I induced pressor response in normotensive rats after intravenous dosing of 0.15 umol/kg; type: functional
Method in brief: (§3)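 Conscious, unrestrained male Sprague–Dawley rats (225–275 g) with indwelling aortic and vena caval catheters, allowed at least 2 weeks of recovery. Aortic pressure recorded directly. Baseline pressor responses to AI (310 ng/kg iv) and AII (100 ng/kg iv) were taken first. Compound was given iv in 0.1 mL water or 5% NaHCO3, and responses were followed for up to 70 min. Maximum % inhibition is the mean of four animals per dose.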

Rattus norvegicus [3] = test: % Inhibition of angiotensin-I induced pressor response in normotensive rats after intravenous dosing of 0.5 umol/kg; type: functional; method in brief: as §3
Rattus norvegicus [4] = test: % Inhibition of angiotensin-I induced pressor response in normotensive rats after intravenous dosing of 1.5 umol/kg; type: functional; method in brief: as §3
Rattus norvegicus [5] = test: % Inhibition of angiotensin-I induced pressor response in normotensive rats after peroral dosing of 0.5 umol/kg; type: functional; details: po
Method in brief: (§4)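 Conscious, unrestrained catheterized male Sprague–Dawley rats (225–275 g) had direct aortic pressure recording. Baseline pressor responses were taken to AI (310 ng/kg iv) and AII (100 ng/kg iv). Compound was given orally in water, 5% NaHCO3 or 1% agar suspension. AI and AII responses were then tracked up to 280 min. Maximum % inhibition is the mean response of four animals per dose.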

Rattus norvegicus [6] = test: % Inhibition of angiotensin-I induced pressor response in normotensive rats after peroral dosing of 1.5 umol/kg; type: functional; details: po; method in brief: as §4
Rattus norvegicus [7] = test: % Inhibition of angiotensin-I induced pressor response in normotensive rats after peroral dosing of 5 umol/kg; type: functional; details: po; method in brief: as §4
Rattus norvegicus [8] = test: % Inhibition of angiotensin-I induced pressor response in normotensive rats after peroral dosing of 50 umol/kg; type: functional; details: po; method in brief: as §4
Rattus norvegicus [9] = test: (§5) % Inhibition of angiotensin-I induced pressor response in normotensive rats after peroral dosing of 15 umol/kg; type: functional; details: po; method in brief: as §4
Rattus norvegicus [10] = test: (§6) % Inhibition of angiotensin-I induced pressor response in normotensive rats after intravenous dosing of 5 umol/kg; type: functional; method in brief: as §2
[11] = biological target: T1, Angiotensin-converting enzyme (Rattus norvegicus) (UniProt P47820); test: In vitro inhibition of rat Angiotensin I converting enzyme
T1 sequence (whole entry): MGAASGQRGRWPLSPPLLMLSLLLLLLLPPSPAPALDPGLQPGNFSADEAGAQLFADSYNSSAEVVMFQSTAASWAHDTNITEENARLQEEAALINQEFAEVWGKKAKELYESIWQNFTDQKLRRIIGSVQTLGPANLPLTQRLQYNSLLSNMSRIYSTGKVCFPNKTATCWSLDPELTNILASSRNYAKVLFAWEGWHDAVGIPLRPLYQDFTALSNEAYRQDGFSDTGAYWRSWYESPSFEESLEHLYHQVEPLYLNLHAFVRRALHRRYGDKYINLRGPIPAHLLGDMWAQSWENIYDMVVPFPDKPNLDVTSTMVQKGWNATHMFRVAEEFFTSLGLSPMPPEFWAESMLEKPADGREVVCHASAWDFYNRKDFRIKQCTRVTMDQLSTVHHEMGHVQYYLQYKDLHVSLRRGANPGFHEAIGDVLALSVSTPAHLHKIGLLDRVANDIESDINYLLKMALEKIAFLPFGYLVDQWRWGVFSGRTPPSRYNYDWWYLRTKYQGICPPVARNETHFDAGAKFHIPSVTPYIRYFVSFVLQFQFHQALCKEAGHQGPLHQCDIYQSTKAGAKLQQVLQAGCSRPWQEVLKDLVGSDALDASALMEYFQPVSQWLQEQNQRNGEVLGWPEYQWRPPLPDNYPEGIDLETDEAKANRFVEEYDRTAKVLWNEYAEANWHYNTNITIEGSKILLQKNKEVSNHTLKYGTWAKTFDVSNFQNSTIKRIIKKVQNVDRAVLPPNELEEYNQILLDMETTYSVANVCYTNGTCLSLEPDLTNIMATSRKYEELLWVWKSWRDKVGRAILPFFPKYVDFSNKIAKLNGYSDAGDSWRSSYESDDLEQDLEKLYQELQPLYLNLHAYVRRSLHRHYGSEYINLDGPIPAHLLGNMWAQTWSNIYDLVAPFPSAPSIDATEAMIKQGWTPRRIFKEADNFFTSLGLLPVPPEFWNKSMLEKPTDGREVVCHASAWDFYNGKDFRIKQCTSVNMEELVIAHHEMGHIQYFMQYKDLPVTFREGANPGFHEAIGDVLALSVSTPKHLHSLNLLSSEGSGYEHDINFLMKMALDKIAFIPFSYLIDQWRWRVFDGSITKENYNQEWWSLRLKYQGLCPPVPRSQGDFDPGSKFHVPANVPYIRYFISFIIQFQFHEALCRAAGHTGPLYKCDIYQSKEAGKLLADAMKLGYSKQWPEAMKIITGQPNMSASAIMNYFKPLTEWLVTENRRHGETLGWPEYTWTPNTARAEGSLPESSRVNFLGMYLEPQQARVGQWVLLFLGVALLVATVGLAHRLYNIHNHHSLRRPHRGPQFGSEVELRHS

Rattus norvegicus [12] = test: % Inhibition of angiotensin-I induced pressor response in normotensive rats after intravenous dosing of 0.015 umol/kg; type: functional; method in brief: as §2
Rattus norvegicus [13] = test: as §1; type: functional; method in brief: as §3; remark: listed apart in the source
[14] = biological target: T2, Angiotensin-converting enzyme (Oryctolagus cuniculus, UniProt P12822); test: Inhibitory activity against rabbit lung angiotensin-1 converting enzyme
T2 sequence (P12822 whole entry): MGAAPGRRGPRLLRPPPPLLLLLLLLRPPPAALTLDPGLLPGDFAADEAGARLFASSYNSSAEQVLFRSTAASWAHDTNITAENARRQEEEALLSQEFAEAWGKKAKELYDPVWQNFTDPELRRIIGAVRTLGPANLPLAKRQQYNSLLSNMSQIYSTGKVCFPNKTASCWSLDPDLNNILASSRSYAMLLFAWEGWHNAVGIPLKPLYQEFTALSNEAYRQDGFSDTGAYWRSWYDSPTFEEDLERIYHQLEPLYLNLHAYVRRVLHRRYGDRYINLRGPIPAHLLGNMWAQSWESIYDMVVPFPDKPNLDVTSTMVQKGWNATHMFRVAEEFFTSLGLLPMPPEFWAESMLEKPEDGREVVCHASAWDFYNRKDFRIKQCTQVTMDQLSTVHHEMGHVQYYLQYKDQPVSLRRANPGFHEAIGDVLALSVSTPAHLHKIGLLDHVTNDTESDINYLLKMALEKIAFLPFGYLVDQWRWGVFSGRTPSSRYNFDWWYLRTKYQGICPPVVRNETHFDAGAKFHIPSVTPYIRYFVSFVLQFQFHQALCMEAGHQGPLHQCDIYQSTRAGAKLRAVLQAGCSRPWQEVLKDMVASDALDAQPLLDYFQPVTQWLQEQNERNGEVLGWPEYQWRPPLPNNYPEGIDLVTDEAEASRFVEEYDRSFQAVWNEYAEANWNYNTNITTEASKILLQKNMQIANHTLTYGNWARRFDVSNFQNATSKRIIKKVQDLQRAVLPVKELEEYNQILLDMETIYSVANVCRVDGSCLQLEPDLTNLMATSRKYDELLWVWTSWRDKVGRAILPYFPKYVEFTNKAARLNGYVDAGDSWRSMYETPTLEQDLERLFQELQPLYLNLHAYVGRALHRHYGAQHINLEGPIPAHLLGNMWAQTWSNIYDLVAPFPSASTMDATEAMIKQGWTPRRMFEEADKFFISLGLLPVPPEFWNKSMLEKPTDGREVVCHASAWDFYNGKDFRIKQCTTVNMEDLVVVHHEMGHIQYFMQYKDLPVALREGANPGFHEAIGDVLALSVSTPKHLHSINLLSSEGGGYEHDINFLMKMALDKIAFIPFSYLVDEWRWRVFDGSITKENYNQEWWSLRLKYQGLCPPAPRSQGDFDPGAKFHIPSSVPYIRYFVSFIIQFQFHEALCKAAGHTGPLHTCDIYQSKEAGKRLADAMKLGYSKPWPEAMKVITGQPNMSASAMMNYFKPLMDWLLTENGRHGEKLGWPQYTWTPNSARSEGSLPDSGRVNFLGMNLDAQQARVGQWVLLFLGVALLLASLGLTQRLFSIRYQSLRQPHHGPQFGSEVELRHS

Rattus norvegicus [15] = test: as §5; type: functional; details: po; remark: listed apart in the source
Method in brief: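 Catheterized conscious male Sprague–Dawley rats (225–275 g). Baseline pressor responses to AI (310 ng/kg iv) and AII (100 ng/kg iv) were taken. Compound was given orally in 0.75 mL water, 5% NaHCO3 or 1% agar suspension, and AI/AII responses were followed for up to 280 min. Maximum % inhibition is the mean of four animals per dose.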

Rattus norvegicus [16] = test: as §6; type: functional; method in brief: as §3; remark: listed apart in the source
Rattus norvegicus [17] = test: % Inhibition of angiotensin-I induced pressor response in normotensive rats after peroral dosing of 150 umol/kg; type: functional; details: po; method in brief: as §4
Rattus norvegicus [18] = test: % Inhibition of angiotensin-I induced pressor response in normotensive rats after peroral dosing of 0.15 umol/kg; type: functional; details: po; method in brief: as §4

Row | SMILES | inhibition in vivo at 0.05 µmol/kg (Rattus norvegicus [1]) [%] | inhibition in vivo at 0.15 µmol/kg (Rattus norvegicus [2]) [%] | inhibition in vivo at 0.5 µmol/kg (Rattus norvegicus [3]) [%] | inhibition in vivo at 1.5 µmol/kg (Rattus norvegicus [4]) [%] | inhibition in vivo at 0.5 µmol/kg (Rattus norvegicus [5]) [%] | inhibition in vivo at 1.5 µmol/kg (Rattus norvegicus [6]) [%] | inhibition in vivo at 5 µmol/kg (Rattus norvegicus [7]) [%] | inhibition in vivo at 50 µmol/kg (Rattus norvegicus [8]) [%] | inhibition in vivo at 15 µmol/kg (Rattus norvegicus [9]) [%] | inhibition in vivo at 5 µmol/kg (Rattus norvegicus [10]) [%] | T50 [11] | inhibition in vivo at 0.015 µmol/kg (Rattus norvegicus [12]) [%] | inhibition in vivo at 0.05 µmol/kg (Rattus norvegicus [13]) [%] | Ki [14] [nM] | inhibition in vivo at 15 µmol/kg (Rattus norvegicus [15]) [%] | inhibition in vivo at 5 µmol/kg (Rattus norvegicus [16]) [%] | inhibition in vivo at 150 µmol/kg (Rattus norvegicus [17]) [%] | inhibition in vivo at 0.15 µmol/kg (Rattus norvegicus [18]) [%]
1 | C[C@H](CS)C(=O)N1CCC[C@H]1C(=O)O [CAPTOPRIL] | 18 | 66 | 87 | 91 | 42 | 61 | 79 | 93 | 78 | 93 |  |  |  |  |  |  |  | 
2 | CO[C@@H]1C[C@@H](C(=O)O)N(C(=O)CP(=O)(O)CCCCc2ccccc2)C1 |  |  | 73 |  |  |  |  |  |  |  | 100 nM | 23 | 33 |  |  |  |  | 
3 | O=C(O)[C@@H]1C[C@@H](C2CCCCC2)CN1C(=O)CP(=O)(O)CCCCc1ccccc1 [FOSINOPRILAT] | 21 | 68 | 87 |  |  |  | 28 |  |  |  | 11 nM and 4 nM |  |  | 1.5 | 71 |  |  | 
4 | O=C(O)[C@@H]1CCCN1C(=O)CP(=O)(O)CCCCc1ccccc1 |  |  | 56 | 86 |  |  |  | 47 | 13 |  | 180 nM |  |  | 15 |  | 92 | 75 | 
5 | CCOC(=O)[C@H](CCc1ccccc1)N[C@@H](C)C(=O)N1CC2(C[C@H]1C(=O)O)SCCS2 |  |  |  |  | 41 | 87 |  |  |  |  |  |  |  |  |  |  |  | 15
